Broadly, the MIC50 is the lowest concentration that inhibits either 50% of growth or 50% of the strains tested, depending on the study. Broadly, the MIC90 is an inhibitory concentration at the 90% level, which refers to growth in some studies and to a panel of isolates in others. A lower MIC90 goes with greater potency.

Molecules are shown by their SMILES. Converted amounts (≈) assume the structure as drawn. The source made the active and inactive calls. The rule behind the calls is not given here. A value given as a limit tells only on which side of the number the result lay.

The results in this text go back to ChEMBL document CHEMBL1150793, “In vitro susceptibilities of 217 clinical isolates of zygomycetes to conventional and new antifungal agents” (2007).

In test [1] the test system is Rhizopus. Kind of test: Antimicrobial activity against Rhizopus sp. after 24 hrs. It counts as functional. In outline: (§1)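 Broth microdilution of clinical isolates following CLSI M38-A for filamentous fungi. The polyene and echinocandin agents were tested in antibiotic medium 3, and the other agents in RPMI 1640. Plates were incubated 24 h at 35°C and end points read visually. The echinocandin end point was the minimal effective concentration (MEC); the others were MICs.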

Test [2] relates to Rhizopus arrhizus. Kind of test: Antimicrobial activity against Rhizopus arrhizus after 24 hrs. The test is classed as functional. In outline:
(§2)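 Clinical zygomycete isolates tested by broth microdilution in microtiter format, in essential agreement with CLSI M38-A for filamentous fungi. The polyene and echinocandin were tested in antibiotic medium 3, and the other agents in RPMI 1640. Plates were incubated for 24 h at 35°C, and end points were read visually. The echinocandin end point was taken as the minimal effective concentration.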

Test [3] has as its system Rhizopus microsporus var. rhizopodiformis. As to the kind of experiment: Antimicrobial activity against Rhizopus microsporus var. rhizopodiformis after 24 hrs. The test is classed as functional. The method, boiled down: as §1
The test system of test [4] is Mucor. As to the kind of experiment: Antimicrobial activity against Mucor sp. after 24 hrs. It counts as functional. In outline:
as §1

In test [5] the test system is Absidia. Kind of test: Antimicrobial activity against Absidia sp. after 24 hrs. It counts as functional, organism-based. In outline:
as §2

The subject of test [6] is Mucor circinelloides. As to the kind of experiment: Antimicrobial activity against Mucor circinelloides after 24 hrs. The test is classed as functional. In outline: as §2
Test [7] has as its system Rhizomucor. Kind of test: Antimicrobial activity against Rhizomucor sp. after 24 hrs. It counts as functional. In outline:
as §2

Test [8] has as its system Lichtheimia corymbifera. As to the kind of experiment: Antimicrobial activity against Absidia corymbifera after 24 hrs. The test is classed as functional. The method, boiled down: as §2
In test [9] the test system is Cunninghamella. Kind of test: Antimicrobial activity against Cunninghamella sp. after 24 hrs. It counts as functional. In outline:
as §2

Test [10] deals with Apophysomyces elegans. As to the kind of experiment: Antimicrobial activity against Apophysomyces elegans after 24 hrs. It counts as functional. The method, boiled down:
as §2

Test [11] has as its system Rhizopus. Kind of test: Antimicrobial activity against Rhizopus sp. assessed as percent of susceptible isolates after 24 hrs. It counts as functional.
For test [12], the system named is Rhizopus arrhizus. As to the kind of experiment: Antimicrobial activity against Rhizopus arrhizus assessed as percent of susceptible isolates after 24 hrs. It counts as functional.
The subject of test [13] is Rhizopus microsporus var. rhizopodiformis. As to the kind of experiment: Antimicrobial activity against Rhizopus microsporus var. rhizopodiformis assessed as percent of susceptible isolates after 24 hrs. It counts as functional.
Test [14] concerns Rhizopus microsporus var. microsporus. As to the kind of experiment: Antimicrobial activity against Rhizopus microsporus var. microsporus assessed as percent of susceptible isolates after 24 hrs. The test is classed as functional.
Test [15] concerns Mucor. Kind of test: Antimicrobial activity against Mucor sp. after assessed as percent of susceptible isolates after 24 hrs. The test is classed as functional.
Test [16] relates to Mucor circinelloides. As to the kind of experiment: Antimicrobial activity against Mucor circinelloides assessed as percent of susceptible isolates after 24 hrs. It counts as functional.
Test [17] relates to Rhizomucor. Kind of test: Antimicrobial activity against Rhizomucor sp. assessed as percent of susceptible isolates after 24 hrs. The test is classed as functional.
Test [18] concerns Absidia. As to the kind of experiment: Antimicrobial activity against Absidia sp. assessed as percent of susceptible isolates after 24 hrs. It counts as functional.
Test [19] has as its system Lichtheimia corymbifera. As to the kind of experiment: Antimicrobial activity against Absidia corymbifera assessed as percent of susceptible isolates after 24 hrs. It counts as functional.
Test [20] concerns Cunninghamella. As to the kind of experiment: Antimicrobial activity against Cunninghamella sp. assessed as percent of susceptible isolates after 24 hrs. It counts as functional.
For test [21], the system named is Apophysomyces elegans. As to the kind of experiment: Antimicrobial activity against Apophysomyces elegans assessed as percent of susceptible isolates after 24 hrs. It counts as functional.

As to `C[C@@H]1[C@H](O)[C@@H](C)/C=C/C=C/C=C/C=C/C=C/C=C/C=C/[C@H](O[C@@H]2O[C@H](C)[C@@H](O)[C@H](N)[C@@H]2O)C[C@@H]2O[C@](O)(C[C@@H](O)C[C@@H](O)[C@H](O)CC[C@@H](O)C[C@@H](O)CC(=O)O[C@H]1C)C[C@H](O)[C@H]2C(=O)O` [AMPHOTERICIN B], the MIC50 against Rhizopus [1] amounted to 0.25 µg/mL (≈ 0.271 µM); in the test with Rhizopus arrhizus [2] it was 0.25 µg/mL (≈ 0.271 µM); in test [3] it was 0.25 µg/mL (≈ 0.271 µM); in the test with Mucor [4] it was 0.25 µg/mL (≈ 0.271 µM); in the test with Mucor circinelloides [6], 0.25 µg/mL (≈ 0.271 µM); in the test with Rhizomucor [7], 0.125 µg/mL (≈ 0.135 µM). In addition, the MIC50 was determined as 0.25 µg/mL (≈ 0.271 µM) against Lichtheimia corymbifera [8], 1 µg/mL (≈ 1.08 µM) with Cunninghamella [9] and 0.125 µg/mL (≈ 0.135 µM) against Apophysomyces elegans [10]. Moreover, the MIC90 turned out to be 0.5 µg/mL (≈ 0.541 µM) in the test on Rhizopus [1], 0.25 µg/mL (≈ 0.271 µM) with Rhizopus arrhizus [2], 0.25 µg/mL (≈ 0.271 µM) in test [3] and 0.5 µg/mL (≈ 0.541 µM) against Mucor [4]. Moreover, the outcome in the test on Absidia [5] was inactive. The Activity stood at 100% with Rhizopus [11]; 100% in the test with Rhizopus arrhizus [12]; 100% in test [13]; 100% in test [14]; 94% in the test with Mucor [15]; 100% in the test with Mucor circinelloides [16]. Besides, the Activity stood at 100% in the test on Rhizomucor [17]; 100% in the test with Absidia [18]; 100% with Lichtheimia corymbifera [19]; 63% in the test on Cunninghamella [20]; 100% with Apophysomyces elegans [21].

Consider `CC[C@H](C)C[C@H](C)CCCCCCCCC(=O)N[C@H]1C[C@@H](O)[C@@H](NCCN)NC(=O)[C@@H]2[C@@H](O)CCN2C(=O)[C@H]([C@H](O)CCN)NC(=O)[C@H]([C@H](O)[C@@H](O)c2ccc(O)cc2)NC(=O)[C@@H]2C[C@@H](O)CN2C(=O)[C@H]([C@@H](C)O)NC1=O` [CASPOFUNGIN], for which the MIC50 (against Rhizopus [1]; against Rhizopus arrhizus [2]; in [3]; in the test with Mucor [4]) was over 16 µg/mL in each case. Besides, the MIC90 with Rhizopus [1] and in the test on Mucor [4] was over 16 µg/mL throughout. The result in the test with Absidia [5], in the test on Mucor circinelloides [6], with Rhizomucor [7], with Lichtheimia corymbifera [8], with Cunninghamella [9] and in the test on Apophysomyces elegans [10] was inactive. Moreover, the Activity (in the test on Rhizopus [11]; in the test on Rhizopus arrhizus [12]; in [13]; in the test on Mucor [15]; in the test with Mucor circinelloides [16]; in the test on Rhizomucor [17]) was 0% each time. For the same molecule, the Activity in the test with Absidia [18], in the test with Lichtheimia corymbifera [19], in the test on Cunninghamella [20] and in the test on Apophysomyces elegans [21] was 0% each time.

`OC(Cn1cncn1)(Cn1cncn1)c1ccc(F)cc1F` [FLUCONAZOLE]: the MIC50 against Rhizopus [1] and against Mucor [4] was over 64 µg/mL in each case. Besides, the MIC90 in the test on Rhizopus [1] is over 64 µg/mL. Also, the outcome in the test on Rhizopus arrhizus [2], in the test on Absidia [5], in the test on Mucor circinelloides [6], with Rhizomucor [7], in the test on Lichtheimia corymbifera [8] and with Cunninghamella [9] was inactive. For the same molecule, in the test on Apophysomyces elegans [10], the outcome was inactive. Moreover, the Antimicrobial activity result in test [3] is “inactive”. Moreover, the Activity (in the test on Rhizopus [11]; in the test with Rhizopus arrhizus [12]; in [13]; in the test with Mucor [15]; in the test on Mucor circinelloides [16]; in the test on Rhizomucor [17]) was 0% throughout. For the same molecule, the Activity in the test on Cunninghamella [20] and in the test with Apophysomyces elegans [21] was 0% each time.

In the case of `Nc1nc(=O)[nH]cc1F` [FLUCYTOSINE], the result (in the test on Rhizopus [1]; in the test on Rhizopus arrhizus [2]; in test [3]; with Mucor circinelloides [6]; in the test with Cunninghamella [9]) was inactive. Further, in the test on Mucor [4], the MIC50 was over 64 µg/mL. The Activity (with Rhizopus [11]; in the test with Rhizopus arrhizus [12]; in test [13]; with Mucor [15]; in the test with Mucor circinelloides [16]; in the test on Cunninghamella [20]) was 0% throughout.

With `CCC(C)n1ncn(-c2ccc(N3CCN(c4ccc(OC[C@H]5CO[C@](Cn6cncn6)(c6ccc(Cl)cc6Cl)O5)cc4)CC3)cc2)c1=O` (some centres not stated) [ITRACONAZOLE], the MIC50 amounted to 0.5 µg/mL (≈ 0.709 µM) in the test with Rhizopus [1]; 0.5 µg/mL (≈ 0.709 µM) against Rhizopus arrhizus [2]; 0.5 µg/mL (≈ 0.709 µM) in test [3]; 0.5 µg/mL (≈ 0.709 µM) against Mucor [4]; 1 µg/mL (≈ 1.42 µM) in the test with Cunninghamella [9]; 0.125 µg/mL (≈ 0.177 µM) in the test with Apophysomyces elegans [10]. Besides, the MIC90 is 4 µg/mL (≈ 5.67 µM) with Rhizopus [1] and over 8 µg/mL with Mucor [4]. The result in the test with Absidia [5], in the test with Mucor circinelloides [6], with Rhizomucor [7] and with Lichtheimia corymbifera [8] was inactive. The Activity is 62% in the test with Rhizopus [11]; 50% in the test with Rhizopus arrhizus [12]; 60% in [13]; 0% in test [14]; 57% in the test with Mucor [15]; 0% with Mucor circinelloides [16]. For the same molecule, the Activity with Rhizomucor [17] is given as 67%; with Absidia [18], 50%; with Lichtheimia corymbifera [19], 100%; with Cunninghamella [20], 29%; in the test on Apophysomyces elegans [21], 80%.

For the molecule `CC(=O)N1CCN(c2ccc(OCC3COC(Cn4ccnc4)(c4ccc(Cl)cc4Cl)O3)cc2)CC1` (configuration not stated) [KETOCONAZOLE], the MIC50 against Rhizopus [1] turned out to be 1 µg/mL (≈ 1.88 µM). Besides, the outcome (in the test on Rhizopus arrhizus [2]; in test [3]; in the test with Mucor [4]; in the test on Absidia [5]; with Mucor circinelloides [6]; with Rhizomucor [7]) was inactive. Besides, the outcome with Lichtheimia corymbifera [8], with Cunninghamella [9] and in the test on Apophysomyces elegans [10] was inactive. The Activity was determined as 83% in the test on Rhizopus [11]; 0% in the test on Rhizopus arrhizus [12]; 0% in test [13]; 33% in the test on Mucor [15]; 0% in the test on Mucor circinelloides [16]; 0% in the test with Cunninghamella [20].

Turning to `CC[C@@H]([C@H](C)O)n1ncn(-c2ccc(N3CCN(c4ccc(OC[C@@H]5CO[C@@](Cn6cncn6)(c6ccc(F)cc6F)C5)cc4)CC3)cc2)c1=O` [POSACONAZOLE], the MIC50 amounted to 0.25 µg/mL (≈ 0.357 µM) against Rhizopus [1]; 0.25 µg/mL (≈ 0.357 µM) against Rhizopus arrhizus [2]; 0.25 µg/mL (≈ 0.357 µM) in test [3]; 0.5 µg/mL (≈ 0.713 µM) in the test with Mucor [4]; 0.5 µg/mL (≈ 0.713 µM) against Cunninghamella [9]; 0.03 µg/mL (≈ 0.0428 µM) in the test with Apophysomyces elegans [10]. In addition, the MIC90 in the test on Rhizopus [1] is 1 µg/mL (≈ 1.43 µM); in the test on Rhizopus arrhizus [2] it was 1 µg/mL (≈ 1.43 µM); in the test with Mucor [4] it was 2 µg/mL (≈ 2.85 µM). In addition, the outcome with Absidia [5], with Mucor circinelloides [6], in the test with Rhizomucor [7] and in the test on Lichtheimia corymbifera [8] was inactive. Further, the Activity in the test on Rhizopus [11] is recorded as 80%; with Rhizopus arrhizus [12], 64%; in test [13], 78%; in the test with Mucor [15], 70%; in the test on Mucor circinelloides [16] it was 0%; with Rhizomucor [17], 67%. Besides, the Activity in the test with Absidia [18] stood at 100%; in the test with Lichtheimia corymbifera [19], 100%; with Cunninghamella [20], 75%; with Apophysomyces elegans [21] it was 83%.

As to `C[C@@H](c1ncncc1F)[C@](O)(Cn1cncn1)c1ccc(F)cc1F` [VORICONAZOLE], the MIC50 against Rhizopus [1] was 8 µg/mL (≈ 22.9 µM); in the test on Rhizopus arrhizus [2] it was over 8 µg/mL; in the test with Mucor [4], over 8 µg/mL; against Cunninghamella [9], over 8 µg/mL. The MIC90 against Rhizopus [1], against Mucor [4] and against Cunninghamella [9] was over 8 µg/mL throughout. For the same molecule, the Antimicrobial activity entry in test [3] is “inactive”. Moreover, the result with Absidia [5], in the test with Mucor circinelloides [6], in the test on Rhizomucor [7] and with Lichtheimia corymbifera [8] was inactive. Moreover, the Activity with Rhizopus [11] is 5%; with Rhizopus arrhizus [12] it was 0%; in test [13] it was 0%; in the test with Mucor [15], 0%; with Mucor circinelloides [16], 0%; in the test with Rhizomucor [17] it was 0%. In addition, the Activity in the test with Absidia [18] was 0%; in the test on Lichtheimia corymbifera [19] it was 0%; with Cunninghamella [20], 10%; with Apophysomyces elegans [21], 100%.
